Experimental data published in ChEMBL document CHEMBL4261600 (Eur J Med Chem, 2018).

Key:
GISTT1 = assay: Antiproliferative activity against human GISTT1 cells after 72 hrs by Celltiter-Glo assay; assay type: functional; conditions: GISTT1, 72 h
Summary of the method: (§1)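 Cells seeded at 3000/well in 96-well plates, exposed to serially diluted compound for 72 h at 37 °C, 5% CO2. Viability read by CellTiter-Glo luminescence and normalized to DMSO control. GI50 derived from curve fit, mean of three independent measurements. Culture media: DMEM/10% FBS for adherent lines; IMDM for MV4-11 and MEC-1/2; RPMI 1640 for suspension lines and CHL.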

[1] = system: Leucine-rich repeat serine/threonine-protein kinase 2 (Homo sapiens), Q5S007 [G2019S]; assay: Binding affinity to human partial length LRRK2 G2019S mutant (H970 to E2527 residues) expressed in mammalian expression system assessed as remaining unbound target protein level at 1000 nM by Kinomescan method relative to control
Summary of the method: (§2)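 KINOMEscan competition-binding profiling across the panel of 468 kinases and mutants, with inhibitor tested at 1 μM. Binding is expressed as percent of control, with DMSO as the reference control.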

[2] = target: Receptor-interacting serine/threonine-protein kinase 4 (Homo sapiens) (UniProt P57078); assay: Binding affinity to wild-type human partial length RIPK4 (M1 to V303 residues) expressed in mammalian expression system assessed as remaining unbound target protein level at 1000 nM by Kinomescan method relative to control
[3] = target: Phosphorylase b kinase gamma catalytic chain, skeletal muscle/heart isoform (Homo sapiens) (UniProt Q16816); assay: Binding affinity to wild-type human full length PHKG1 (M1 to Y387 residues) expressed in bacterial expression system assessed as remaining unbound target protein level at 1000 nM by Kinomescan method relative to control
Summary of the method: (§3)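 KINOMEscan competition binding profile across a panel of 468 kinases and mutants, with the inhibitor tested at a single concentration of 1 μM. Binding is reported as percent of control, meaning signal relative to a DMSO control.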

[4] = target: G protein-coupled receptor kinase 4 (Homo sapiens) (UniProt P32298); assay: Binding affinity to wild-type human full length GRK4 (M1 to C578 residues) expressed in bacterial expression system assessed as remaining unbound target protein level at 1000 nM by Kinomescan method relative to control
Summary of the method: (§4)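 Single-point competition binding screen across a panel of 468 kinases and mutants, with the inhibitor at 1 μM. Binding is read out as percent of a DMSO control, and targets below 1 percent control were classed as strong binders.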

[5] = Antiproliferative activity against human MEC1 cells after 72 hrs by Celltiter-Glo assay; assay type: functional; conditions: MEC1, 72 h; summary of the method: as §1
[6] = target: Tyrosine-protein kinase Lyn (Homo sapiens) (UniProt P07948); assay: Binding affinity to wild-type human partial length LYN (C219 to Q511 residues) expressed in bacterial expression system assessed as remaining unbound target protein level at 1000 nM by Kinomescan method relative to control
Summary of the method: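 KINOMEscan binding panel of 468 kinases/mutants. Inhibitor was tested at a single concentration of 1 μM. Binding is reported as percent of control, defined relative to a DMSO control.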

[7] = target: Casein kinase I isoform epsilon (Homo sapiens) (UniProt P49674); assay: Binding affinity to wild-type human full length CSNK1E (M1 to K416 residues) expressed in bacterial expression system assessed as remaining unbound target protein level at 1000 nM by Kinomescan method relative to control; summary of the method: as §4
[8] = target: Serine/threonine-protein kinase LATS1 (Homo sapiens) (UniProt O95835); assay: Binding affinity to wild-type human partial length LATS1 (Q678 to V1130 residues) expressed in bacterial expression system assessed as remaining unbound target protein level at 1000 nM by Kinomescan method relative to control
[9] = target: Cyclin-dependent kinase-like 5 (Homo sapiens) (UniProt O76039); assay: Binding affinity to wild-type human partial length CDKL5 (M1 to S337 residues) expressed in mammalian expression system assessed as remaining unbound target protein level at 1000 nM by Kinomescan method relative to control; summary of the method: as §3
[10] = system: Tyrosine-protein kinase ABL1 (Homo sapiens), P00519 [M351T]; assay: Binding affinity to human phosphorylated ABL1 M351T mutant (S229 to K512 residues) expressed in mammalian expression system assessed as remaining unbound target protein level at 1000 nM by Kinomescan method relative to control; summary of the method: as §4
[11] = target: Testis-specific serine/threonine-protein kinase 3 (Homo sapiens) (UniProt Q96PN8); assay: Binding affinity to wild-type human full length TSSK3 (M1 to T268 residues) expressed in mammalian expression system assessed as remaining unbound target protein level at 1000 nM by Kinomescan method relative to control; summary of the method: as §3
[12] = target: Serine/threonine-protein kinase Nek2 (Homo sapiens) (UniProt P51955); assay: Binding affinity to wild-type human partial length NEK2 (M1 to K309 residues) expressed in bacterial expression system assessed as remaining unbound target protein level at 1000 nM by Kinomescan method relative to control
[13] = target: Cyclin-dependent kinase 3 (Homo sapiens) (UniProt Q00526); assay: Binding affinity to wild-type human full length CDK3 (M1 to H305 residues) expressed in bacterial expression system assessed as remaining unbound target protein level at 1000 nM by Kinomescan method relative to control
Summary of the method: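 KINOMEscan competitive binding profile at 1 μM inhibitor. Remaining target binding reported as percent of DMSO control.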

[14] = system: ALK tyrosine kinase receptor (Homo sapiens), Q9UM73 [C1156Y]; assay: Binding affinity to wild-type human partial length ALK C1156Y mutant (I1088 to E1409 residues) expressed in mammalian expression system assessed as remaining unbound target protein level at 1000 nM by Kinomescan method relative to control
Summary of the method: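 Profiled in a KINOMEscan binding panel with the inhibitor at a single concentration of 1 μM. Binding to each kinase was read out as percent of control, relative to a DMSO control. Strong binders were defined as those with a percent control value below 1.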

[15] = system: Receptor-type tyrosine-protein kinase FLT3 (Homo sapiens), P36888 [UNDEFINED MUTATION]; assay: Binding affinity to human partial length FLT3 ITD mutant expressed in bacterial expression system assessed as remaining unbound target protein level at 1000 nM by Kinomescan method relative to control; summary of the method: as §2
[16] = target: Receptor tyrosine-protein kinase erbB-4 (Homo sapiens) (UniProt Q15303); assay: Binding affinity to wild-type human partial length ERBB4 (L690 to K994 residues) expressed in bacterial expression system assessed as remaining unbound target protein level at 1000 nM by Kinomescan method relative to control
[17] = target: Cyclin-G-associated kinase (Homo sapiens) (UniProt O14976); assay: Binding affinity to wild-type human partial length GAK (G13 to Y338 residues) expressed in bacterial expression system assessed as remaining unbound target protein level at 1000 nM by Kinomescan method relative to control
[18] = Cmax in beagle dog at 2 mg/kg, iv by LC-MS/MS analysis; assay type: ADME, organism-based, Canis lupus familiaris; parameters: dose 2 mg/kg, route intravenous; conditions: in vivo
[19] = target: Serine/threonine-protein kinase N2 (Homo sapiens) (UniProt Q16513); assay: Binding affinity to wild-type human partial length PKN2 (E634 to C984 residues) expressed in bacterial expression system assessed as remaining unbound target protein level at 1000 nM by Kinomescan method relative to control

Sequence of Phosphorylase b kinase gamma catalytic chain, skeletal muscle/heart isoform (Homo sapiens) (Q16816 whole entry, looked up, the tested form may be a part, canonical isoform): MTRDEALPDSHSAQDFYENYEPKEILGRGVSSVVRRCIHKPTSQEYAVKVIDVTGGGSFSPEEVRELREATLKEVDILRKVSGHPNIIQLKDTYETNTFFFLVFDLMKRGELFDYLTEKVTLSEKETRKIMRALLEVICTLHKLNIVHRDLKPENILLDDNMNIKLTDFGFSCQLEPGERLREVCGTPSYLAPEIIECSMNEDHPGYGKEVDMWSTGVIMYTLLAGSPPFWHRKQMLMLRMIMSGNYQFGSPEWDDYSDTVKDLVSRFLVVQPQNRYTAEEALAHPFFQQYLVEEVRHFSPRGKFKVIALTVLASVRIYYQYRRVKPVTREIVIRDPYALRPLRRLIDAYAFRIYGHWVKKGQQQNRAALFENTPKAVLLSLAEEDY
Sequence of Serine/threonine-protein kinase Nek2 (Homo sapiens) (P51955 whole entry, the tested form may be a part): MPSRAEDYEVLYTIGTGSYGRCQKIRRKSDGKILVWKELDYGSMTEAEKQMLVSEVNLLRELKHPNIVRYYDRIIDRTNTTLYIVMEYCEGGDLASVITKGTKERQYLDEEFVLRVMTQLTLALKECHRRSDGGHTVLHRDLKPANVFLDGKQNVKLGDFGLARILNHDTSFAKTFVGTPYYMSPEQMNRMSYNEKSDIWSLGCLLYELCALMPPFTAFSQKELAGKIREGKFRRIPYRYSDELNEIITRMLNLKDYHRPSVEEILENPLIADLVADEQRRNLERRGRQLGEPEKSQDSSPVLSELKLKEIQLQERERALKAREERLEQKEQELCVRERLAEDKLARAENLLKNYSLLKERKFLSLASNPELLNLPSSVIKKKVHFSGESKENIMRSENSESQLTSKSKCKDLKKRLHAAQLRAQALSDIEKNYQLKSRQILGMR
Sequence of ALK tyrosine kinase receptor (Homo sapiens), Q9UM73 [C1156Y] (Q9UM73 whole entry C1156Y, looked up, the tested form may be a part): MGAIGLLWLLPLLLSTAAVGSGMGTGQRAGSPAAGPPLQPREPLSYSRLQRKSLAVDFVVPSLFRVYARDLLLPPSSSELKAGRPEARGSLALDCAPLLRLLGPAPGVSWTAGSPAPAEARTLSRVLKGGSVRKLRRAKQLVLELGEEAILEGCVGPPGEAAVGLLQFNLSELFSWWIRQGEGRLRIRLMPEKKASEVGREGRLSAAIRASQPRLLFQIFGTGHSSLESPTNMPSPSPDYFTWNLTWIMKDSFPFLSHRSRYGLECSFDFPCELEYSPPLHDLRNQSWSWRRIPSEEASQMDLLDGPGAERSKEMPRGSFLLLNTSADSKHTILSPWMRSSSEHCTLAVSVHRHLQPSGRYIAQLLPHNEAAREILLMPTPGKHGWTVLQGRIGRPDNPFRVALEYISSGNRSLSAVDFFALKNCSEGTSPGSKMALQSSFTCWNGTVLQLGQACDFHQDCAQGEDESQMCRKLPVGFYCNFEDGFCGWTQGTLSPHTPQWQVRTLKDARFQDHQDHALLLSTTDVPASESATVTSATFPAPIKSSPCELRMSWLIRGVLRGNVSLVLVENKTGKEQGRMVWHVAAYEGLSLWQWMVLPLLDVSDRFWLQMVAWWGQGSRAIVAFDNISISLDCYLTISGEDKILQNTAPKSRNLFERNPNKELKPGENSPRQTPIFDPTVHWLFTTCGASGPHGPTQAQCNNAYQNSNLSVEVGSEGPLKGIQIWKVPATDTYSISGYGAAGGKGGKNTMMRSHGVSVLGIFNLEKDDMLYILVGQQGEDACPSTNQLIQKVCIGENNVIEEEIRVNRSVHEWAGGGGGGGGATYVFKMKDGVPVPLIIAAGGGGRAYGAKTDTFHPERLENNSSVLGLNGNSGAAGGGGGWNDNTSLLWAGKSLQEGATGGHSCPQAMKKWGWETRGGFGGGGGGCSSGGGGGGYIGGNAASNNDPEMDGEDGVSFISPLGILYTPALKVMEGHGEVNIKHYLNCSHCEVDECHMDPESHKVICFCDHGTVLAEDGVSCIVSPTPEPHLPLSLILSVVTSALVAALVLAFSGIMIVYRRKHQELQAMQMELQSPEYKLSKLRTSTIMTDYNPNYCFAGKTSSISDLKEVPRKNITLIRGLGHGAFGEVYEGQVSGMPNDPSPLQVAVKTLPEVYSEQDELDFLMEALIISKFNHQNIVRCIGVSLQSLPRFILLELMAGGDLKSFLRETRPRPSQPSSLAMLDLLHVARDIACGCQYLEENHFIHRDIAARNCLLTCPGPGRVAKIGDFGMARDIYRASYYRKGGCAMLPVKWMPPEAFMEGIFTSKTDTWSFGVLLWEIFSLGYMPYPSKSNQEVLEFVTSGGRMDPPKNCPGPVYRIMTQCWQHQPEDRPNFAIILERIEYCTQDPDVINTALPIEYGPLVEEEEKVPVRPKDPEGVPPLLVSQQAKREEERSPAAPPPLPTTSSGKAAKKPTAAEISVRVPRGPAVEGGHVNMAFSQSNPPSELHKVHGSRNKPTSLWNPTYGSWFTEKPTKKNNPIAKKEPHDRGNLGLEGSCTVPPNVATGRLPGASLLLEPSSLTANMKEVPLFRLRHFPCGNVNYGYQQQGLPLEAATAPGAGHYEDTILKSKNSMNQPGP
Sequence of Receptor-interacting serine/threonine-protein kinase 4 (Homo sapiens) (P57078 whole entry, the tested form may be a part, canonical isoform): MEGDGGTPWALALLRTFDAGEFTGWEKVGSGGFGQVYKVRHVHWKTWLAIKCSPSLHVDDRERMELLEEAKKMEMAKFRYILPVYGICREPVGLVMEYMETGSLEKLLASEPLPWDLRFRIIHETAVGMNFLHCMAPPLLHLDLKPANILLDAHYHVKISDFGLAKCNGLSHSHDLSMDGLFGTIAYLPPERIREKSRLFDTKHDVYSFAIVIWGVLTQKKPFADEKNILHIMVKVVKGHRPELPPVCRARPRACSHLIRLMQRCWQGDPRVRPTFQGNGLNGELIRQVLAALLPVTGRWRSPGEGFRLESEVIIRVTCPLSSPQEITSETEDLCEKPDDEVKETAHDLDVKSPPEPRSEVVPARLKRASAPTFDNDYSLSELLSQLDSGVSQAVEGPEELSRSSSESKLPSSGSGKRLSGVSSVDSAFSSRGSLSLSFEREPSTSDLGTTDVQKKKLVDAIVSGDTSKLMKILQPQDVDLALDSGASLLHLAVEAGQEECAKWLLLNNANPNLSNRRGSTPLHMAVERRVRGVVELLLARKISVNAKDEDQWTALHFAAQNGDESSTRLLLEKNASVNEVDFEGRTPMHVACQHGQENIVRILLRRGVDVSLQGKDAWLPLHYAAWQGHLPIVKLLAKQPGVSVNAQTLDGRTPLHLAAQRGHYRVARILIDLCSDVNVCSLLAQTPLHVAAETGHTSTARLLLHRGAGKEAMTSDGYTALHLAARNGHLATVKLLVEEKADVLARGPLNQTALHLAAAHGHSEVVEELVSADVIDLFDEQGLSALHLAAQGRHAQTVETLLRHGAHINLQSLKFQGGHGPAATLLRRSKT
Sequence of Cyclin-G-associated kinase (Homo sapiens) (O14976 whole entry, the tested form may be a part): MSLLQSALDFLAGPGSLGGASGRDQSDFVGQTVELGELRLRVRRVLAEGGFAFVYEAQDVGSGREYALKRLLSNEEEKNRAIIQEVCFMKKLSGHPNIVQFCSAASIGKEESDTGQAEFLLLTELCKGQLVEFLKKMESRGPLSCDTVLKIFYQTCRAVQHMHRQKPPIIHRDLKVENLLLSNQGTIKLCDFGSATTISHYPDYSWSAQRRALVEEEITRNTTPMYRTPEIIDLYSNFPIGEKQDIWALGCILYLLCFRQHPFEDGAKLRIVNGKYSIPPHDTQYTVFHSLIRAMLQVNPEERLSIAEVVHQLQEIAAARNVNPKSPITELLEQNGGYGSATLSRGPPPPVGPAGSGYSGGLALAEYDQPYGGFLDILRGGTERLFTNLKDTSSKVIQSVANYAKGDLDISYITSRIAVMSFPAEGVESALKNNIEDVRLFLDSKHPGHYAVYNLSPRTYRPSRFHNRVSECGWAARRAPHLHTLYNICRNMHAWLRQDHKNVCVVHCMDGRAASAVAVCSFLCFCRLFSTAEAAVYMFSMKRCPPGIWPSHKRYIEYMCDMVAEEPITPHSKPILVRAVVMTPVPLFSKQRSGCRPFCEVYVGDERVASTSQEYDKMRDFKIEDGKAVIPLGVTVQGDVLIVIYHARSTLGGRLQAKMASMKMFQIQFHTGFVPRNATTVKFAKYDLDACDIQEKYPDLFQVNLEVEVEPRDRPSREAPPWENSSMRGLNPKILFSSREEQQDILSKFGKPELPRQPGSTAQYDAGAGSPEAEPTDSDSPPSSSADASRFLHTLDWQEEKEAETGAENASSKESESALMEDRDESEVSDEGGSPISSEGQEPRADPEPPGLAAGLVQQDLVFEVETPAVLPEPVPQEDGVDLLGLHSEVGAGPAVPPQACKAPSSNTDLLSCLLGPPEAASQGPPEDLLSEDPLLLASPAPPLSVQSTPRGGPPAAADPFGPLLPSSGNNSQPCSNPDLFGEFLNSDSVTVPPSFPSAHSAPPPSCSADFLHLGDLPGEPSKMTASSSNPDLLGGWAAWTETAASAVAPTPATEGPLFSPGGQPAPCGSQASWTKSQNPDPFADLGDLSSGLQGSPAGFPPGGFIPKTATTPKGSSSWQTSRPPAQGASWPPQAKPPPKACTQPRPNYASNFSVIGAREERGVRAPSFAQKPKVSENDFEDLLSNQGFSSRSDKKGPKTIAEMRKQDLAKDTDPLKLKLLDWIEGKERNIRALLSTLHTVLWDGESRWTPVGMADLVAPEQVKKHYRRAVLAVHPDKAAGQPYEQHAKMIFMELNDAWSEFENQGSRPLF
Sequence of Cyclin-dependent kinase 3 (Homo sapiens) (Q00526 whole entry, looked up, the tested form may be a part): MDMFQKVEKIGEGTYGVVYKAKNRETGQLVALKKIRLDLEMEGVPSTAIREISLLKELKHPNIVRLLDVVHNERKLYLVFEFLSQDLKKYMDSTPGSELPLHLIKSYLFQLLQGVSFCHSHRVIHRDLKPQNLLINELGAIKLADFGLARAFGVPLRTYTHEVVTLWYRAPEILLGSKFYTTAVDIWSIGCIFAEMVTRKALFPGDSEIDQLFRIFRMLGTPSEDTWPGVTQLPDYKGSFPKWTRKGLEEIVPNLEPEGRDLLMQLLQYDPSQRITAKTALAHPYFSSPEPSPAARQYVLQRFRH

Compound: COCCN[C@H]1CC[C@H](Nc2cc(-c3csc(NCC4(C#N)CCOCC4)n3)c(Cl)cn2)CC1
- GI50 (GISTT1): 2.1 nM
- Activity [1]: 94%
- Activity [2]: 100%
- Activity [3]: 69%
- Activity [4]: 96%
- GI50 [5]: 11 to 37 nM
- Activity [6]: 86%
- Activity [7]: 87%
- Activity [8]: 96%
- Activity [9]: 21%
- Activity [10]: 100%
- Activity [11]: 99%
- Activity [12]: 100%
- Activity [13]: 81%
- Activity [14]: 86%
- Activity [15]: 89%
- Activity [16]: 85%
- Activity [17]: 100%
- Cmax [18]: 414 ng/mL
- Activity [19]: 100%
